Bioassay records: PubChem, several laboratories
MsrA act: bovine MsrA enzyme activators, primary screen, biochemical, absorbance, HTS. Methionine sulfoxide reductase A (Bos taurus). purified bovine MsrA, absorbance read-out. activation, % at 10.6 µM. actives 0.3% (n = 360,000). AID 602163, 2012; in the data active = activation above about 7.5%;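 note: 0% = vehicle and 100% = reference activator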
MsrA inh: bovine MsrA enzyme inhibitors, primary screen, biochemical, absorbance, HTS; AID 651718, 2012; Methionine sulfoxide reductase A (Bos taurus); purified bovine MsrA, absorbance read-out; inhibition, % at 15.5 µM; actives 0.75% (n = 360,000); in the data active = inhibition above about 4.5%;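 note: 0% = vehicle wells with enzyme and 100% = reference inhibitor wells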
AHR act: AHR activators, primary screen, cell-based, luminescence, luciferase reporter, human | AHR-responsive luciferase reporter cells | actives 2.5% (n = 320,000) | Aryl hydrocarbon receptor (Homo sapiens), P35869 | activation, % at 5 µM; in the data active = activation above about 47%;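 note: 0% = vehicle wells and 100% = reference agonist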
AI-2 QS modul: Vibrio harveyi AI-2 quorum sensing modulators, primary screen, JMH597 strain, luminescence/OD600 ratio; Vibrio harveyi JMH597 AI-2 luminescence/OD600 ratio, 9 h; stronger effect = lower value; strain lacks LuxN and CqsS sensors; 0 = neutral-control median; activity change, % at 7.5 µM; actives 0.4% (n = 300,000); AID 2094, 2009; in the data active = activity change below about -75%, passing the limit was not always enough;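 note: luminescence divided by OD600 gain over 9 h not by final OD600 alone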
TbMetRS inhib: T. brucei MetRS inhibitors, primary screen, biochemical, luminescence | actives 0.4% (n = 360,000) | purified T. brucei MetRS, ATP depletion, Kinase-Glo luminescence | methionyl-tRNA synthetase (Trypanosoma brucei brucei) | inhibition, % at 11.9 µM;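 active = inhibition above a per-plate cutoff of the control wells' mean inhibition plus 3 SD, cut at about 5.5% in these data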;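 note: 0% = DMSO wells median and 100% = median of wells with control inhibitor compound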
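technique = Kinase-Glo luminescence, ATP depletion format | system = purified MetRS (methionyl-tRNA synthetase) enzyme from Trypanosoma brucei | timing = 15 min preincubation, 2 h reaction, all 25 °C | evaluation = percent inhibition versus plate control medians | dosing = single dose, 11.9 µM final nominal, 0.9% final DMSO | also added = substrates ATP, L-methionine and bulk Escherichia coli tRNA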
m5-HT2A agonist: mouse Htr2a agonists via beta-arrestin recruitment, primary screen, cell-based, luminescence. 5-hydroxytryptamine receptor 2A (Mus musculus), P35363. CHO-K1 mHTR2A beta-arrestin complementation; percent of 30 µM serotonin response. activation, % at 7.6 µM. actives 0.66% (n = 360,000). AID 624169, 2012;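 active = activation above a run cutoff, the mean activation of all tested compounds plus 3 SD, cut at about 14% in these data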;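 note: 0% = plate median of compound wells and 100% = 30 µM serotonin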
Target sequence (P35363 whole entry, looked up): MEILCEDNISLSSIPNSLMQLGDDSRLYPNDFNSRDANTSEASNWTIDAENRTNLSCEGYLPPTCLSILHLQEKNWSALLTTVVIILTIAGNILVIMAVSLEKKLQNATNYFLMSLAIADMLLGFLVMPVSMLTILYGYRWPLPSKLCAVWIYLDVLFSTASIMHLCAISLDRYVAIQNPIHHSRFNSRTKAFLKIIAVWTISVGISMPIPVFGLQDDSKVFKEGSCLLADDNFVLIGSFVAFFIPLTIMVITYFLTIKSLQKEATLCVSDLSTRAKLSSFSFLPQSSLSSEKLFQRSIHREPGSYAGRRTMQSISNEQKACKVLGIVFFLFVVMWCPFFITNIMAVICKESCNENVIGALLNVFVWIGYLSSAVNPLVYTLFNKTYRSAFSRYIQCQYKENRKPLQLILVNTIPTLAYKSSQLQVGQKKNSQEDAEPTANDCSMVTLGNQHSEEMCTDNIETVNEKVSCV
The depositor's hits bear a star; · = not tested or not shown. Sampled rows, rich in hits. Any-hit rate of the full collection: about 4.4%.

SMILES | MsrA act | MsrA inh | AHR act | AI-2 QS modul | TbMetRS inhib | m5-HT2A agonist
Cn1c(CNC(=O)CNC(=O)c2ccc(C(C)(C)C)cc2)cc(=O)n(C)c1=O | -2 | 0 | 0 | 2 | 0 | -2
CC(=O)n1cc([C@@H]2C=C(C(=O)Nc3ccccc3)O[C@H](OCCCCO)C2)c2ccccc21 | -8 | -1 | 57* | 26 | 0 | -1
O=C(N/N=C/c1cc(Cl)cc(Cl)c1O)c1ccncc1 | -6 | 1 | 19 | -85* | -1 | -19
COc1ccccc1N1C(=O)S/C(=C\c2cccs2)C1=O | 0 | 0 | 78* | 11 | -1 | 6
Cc1ccc(-c2cc(N)n(Cc3ccc(Cl)cc3)n2)cc1 | -1 | 0 | 56* | -21 | 0 | 0
O=[N+]([O-])c1ccc(C=Nc2ccc(Cl)c([N+](=O)[O-])c2)s1 | 2 | 5.1* | · | · | 1 | -5
COC(=O)[C@]12C[C@H](CC(=O)N3CCOCC3)C(=O)N(Cc3ccccc3)C1=C[C@H](C(C)C)O[C@@H]2C1CC1 | · | 0 | · | · | · | ·
COc1ccc(/C=C/C(=O)N2CC(C)OC(C)C2)cc1OC (centres undefined) | -12 | 2 | 5 | 12 | 0 | -3
c1ccc(CCCN2CCN(c3ccccn3)CC2)cc1 | -2 | 0 | · | 7 | 2 | -1
COc1cc(/C=C/C(=O)Nc2ccc3nc4n(c(=O)c3c2)CCCC4)cc(OC)c1OC | -3 | 4.6* | -1 | -4 | 1 | 1
COc1ccc(N(CC(C)C)S(=O)(=O)c2nnc(NC(=O)c3ccco3)s2)cc1 | -8 | 5.3* | 0 | 25 | -1 | 0
COc1ccc(S(=O)(=O)NC(=O)C2(C)CCN2C(=O)C2CCCCC2)cc1OC (centres undefined) | -1 | 1 | · | · | 0 | 1
Cc1ccc(Cc2c(-c3ccc(C#N)cc3)nc3c4ccccc4ccn23)cc1 | 0 | 1 | · | · | 0 | -5
O=C(CSc1ccc(-c2cccnc2)nn1)c1ccc([N+](=O)[O-])cc1 | -4 | 1 | 58* | 55 | -1 | 5
CCOC(=O)/C(=C\Nc1cccc(OCc2ccccc2)c1)NC(=O)c1ccccc1 | · | 0 | · | · | · | ·
COc1ccc(CC(=O)NCc2nnc(SCC(=O)Nc3ccccc3)n2C)cc1 | -2 | 0 | -1 | 18 | -1 | 8
CCC(=O)c1cc(Br)ccc1OCC(=O)N1CCN(S(=O)(=O)c2ccccc2)CC1 | -3 | 1 | · | · | 0 | 8
O=C(Nc1cccc(NC(=O)C2CCCO2)c1)C1CCCO1 (centres undefined) | -6 | -1 | -1 | 19 | -1 | 4
Cc1cccc(-n2nnc3cnn(C)c3c2=O)c1 | -6 | 1 | 60* | 21 | -1 | 1
NS(=O)(=O)c1ccc(NNC(=O)c2ccccc2C(=O)O)cc1 | 0 | -1 | 48* | 24 | -1 | -2
c1ccc2c(c1)oc1c(N3CCOCC3)ncnc12 | -2 | 1 | 73* | 25 | 0 | 3
CCNC(=S)/N=C(\N)Nc1nc(C)c2cc(C)ccc2n1 | -1 | 0 | 77* | 30 | 1 | -2
CCCCS(=O)(=O)N1C2=NC(C(=O)OCC)=C(C(=O)OCC)C3N(Cc4ccc(C#N)cc4)c4ccccc4[C@]23C[C@H]1C(=O)OC (some centres undefined) | · | 1 | · | · | · | ·
COc1ccc(NC(=O)c2c(NC(=O)CNCc3ccco3)sc3c2CCC3)cc1 | -2 | 1 | 53* | -5 | -1 | -6
O=C(/C=C/c1ccc(F)cc1)Nc1cccc(S(=O)(=O)N2CCOCC2)c1 | -3 | 0 | 6 | · | 0 | -6
SMILES | MsrA act | MsrA inh | AHR act | AI-2 QS modul | TbMetRS inhib | m5-HT2A agonist
O=C(Nc1cc(Cl)ccc1Oc1ccccc1)c1ccccc1F | -3 | 0 | 65* | 30 | 0 | -4
Cc1ccc(C)c(Nc2ncnc3nc[nH]c23)c1 | -7 | 0 | 8 | 16 | -1 | -3
CC(C)(C)OC(=O)CC[C@@H](C(=O)NCCCCCCCCCCC(=O)N1CCN(C(=O)OC(C)(C)C)CC1)n1cc(CCCCCNC(=O)OC(C)(C)C)nn1 | -9 | 2 | -1 | · | -1 | 5
Cc1ccccc1CNS(=O)(=O)c1csc(C(N)=O)c1 | -2 | 1 | 0 | -1 | 0 | -1
NNc1ncnc2c1cnn2-c1ccccc1 | 4 | 0 | 61* | 25 | 0 | 7
Cc1cc(C(=O)N/N=C/c2ccc3c(c2)OCO3)c(C)o1 | -4 | 2 | 72* | 2 | -2 | -2
CC(=O)Nc1ccc2nc(NC(=O)c3ccc([N+](=O)[O-])o3)sc2c1 | -4 | 2 | 58* | 18 | 0 | 2
COc1ccc(S(=O)(=O)N[C@@H](Cc2ccccc2)C(=O)N2CC[C@@]3(O)CCCC[C@H]3C2)cc1 | -12 | -1 | 2 | 29 | 1 | 1
COc1ccc(NC(=O)CNc2cccc(C#N)c2)cc1Cl | -4 | 0 | -11 | -80* | 1 | -5
CCOC(=O)CN1CCCc2nc(-c3ccc(OC)cc3)ccc21 | · | 0 | · | · | · | ·
CC1(C(=O)Nc2ccc3c(c2)OCO3)CCN1C(=O)c1ccco1 (centres undefined) | 0 | -1 | · | · | 0 | 7
Cc1noc(C)c1C(=O)OCC(=O)Nc1ccccc1SCC#N | -2 | 0 | 21 | · | 0 | 1
COc1ccc(CN2C(=O)C(CC(=O)NC(c3ccccc3)c3ccccc3)CC(C(=O)N(C(C)C)C(C)C)=C2C)cc1 (centres undefined) | -1 | 0 | · | · | -1 | -2
CCc1cc2c(nc1CC)CCCN2CCOC | · | 0 | · | · | · | ·
CCn1c2ccccc2c2nc3ccccc3nc21 | -2 | · | 90* | 12 | 0 | 4
CC(NC(=O)c1cc(-c2ccccn2)nc2ccc(Cl)cc12)C1CCCO1 (centres undefined) | -4 | 0 | 52* | 21 | 0 | -2
Cc1noc(C)c1S(=O)(=O)N1CCCC(C(=O)N2CCN(C3CCCCC3)CC2)C1 (centres undefined) | -1 | -1 | 2 | 18 | -2 | 0
O=C(Nc1cccc(-c2csc(Nc3ccccc3)n2)c1)c1ccccc1 | 1 | 1 | 71* | 11 | 0 | -6
O=C(Nc1ccc2c(c1)OCO2)c1cc(-c2cccnc2)nc2ccccc12 | -4 | 2 | 47* | 8 | 0 | -7
